In ChEMBL document CHEMBL2440094, “Thiazolidinone-peptide hybrids as dengue virus protease inhibitors with antiviral activity in cell culture” (J Med Chem, 2013):
Active and inactive are the calls of the source. The calls are words filed in the database; no cut-off is given here.

Tested on: not listed separately
Assay: Permeability of the compound by PAMPA
Type: ADME
Conditions: read-out: permeability
In short: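 PAMPA with precoated trilayer lipid/oil/lipid membranes, donor wells holding 200 μM compound in PBS pH 7.4 (2% DMSO final), in triplicate. Incubated 5 h at room temperature. Donor and acceptor concentrations determined by UV plate reader or HPLC-UV against calibration curves. Pe and mass retention R calculated.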

Which Papp does the source give for `CCCC[C@H](NC(=O)[C@H](CCCCN)NC(=O)[C@H](CCCNC(=N)N)NC(=O)c1ccc(/C=C2\SC(=O)N(C3CCCCC3)C2=O)cc1)C(N)=O` here?
Its Papp is 1.69 ×10⁻⁶ cm/s.

With `CCCC[C@H](NC(=O)[C@H](CCCCN)NC(=O)[C@H](CCCNC(=N)N)NC(=O)c1ccc(/C=C2\SC(=O)N(Cc3ccc(F)cc3)C2=O)cc1)C(N)=O` as the compound, how does the Papp read?
Its Papp is 0.43 ×10⁻⁶ cm/s.

Tested on: Dengue virus
Assay: Mixed type inhibition of Dengue virus NS2B-NS3 protease expressed in Escherichia coli BL 21 (DE3) using Abz-Nle-Lys-Arg-Arg-Ser-3-(NO2)Tyr as substrate by Cornish-Bowden plot analysis
Conditions: not given
In short: (§1)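 DEN2 NS2B–NS3 FRET assay run at inhibitor 0–6 μM (prior-series compounds 5–50 μM) and substrate 50, 100, 150 and 200 μM, in triplicate, with inner-filter correction. Ki from Dixon plots (1/v vs [I]) and Ki′ from Cornish-Bowden plots (S/v vs [I]). Inhibition mode assigned from these plots.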

For `CCCC[C@H](NC(=O)[C@H](CCCCN)NC(=O)[C@H](CCCNC(=N)N)NC(=O)c1ccc(/C=C2\SC(=O)N(Cc3ccc(F)cc3)C2=O)cc1)C(N)=O`, which inhibition is on record?
Its inhibition is “Active”.

Tested on: Dengue virus
Assay: Competitive inhibition of Dengue virus NS2B-NS3 protease expressed in Escherichia coli BL 21 (DE3) using Abz-Nle-Lys-Arg-Arg-Ser-3-(NO2)Tyr as substrate by Cornish-Bowden plot analysis
Conditions: not given
In short: as §1

With `CCCC[C@H](NC(=O)[C@H](CCCCN)NC(=O)[C@H](CCCNC(=N)N)NC(=O)c1ccc(/C=C2\SC(=O)N(C3CCCCC3)C2=O)cc1)C(N)=O` as the compound, how does the inhibition read?
The inhibition was “Active”.

For `CCCC[C@H](NC(=O)[C@H](CCCCN)NC(=O)[C@H](CCCNC(=N)N)NC(=O)c1ccc(/C=C2\SC(=O)N(Cc3ccc(OC)cc3)C2=O)cc1)C(N)=O`, which inhibition is on record?
Its inhibition is “Active”.

Which inhibition does the source give for `CCCC[C@H](NC(=O)[C@H](CCCCN)NC(=O)[C@H](CCCNC(=N)N)NC(=O)c1ccc(/C=C2\SC(=O)N(CCOC(C)=O)C2=O)cc1)C(N)=O` here?
The inhibition was “Active”.

Which inhibition does the source give for `CCCC[C@H](NC(=O)[C@H](CCCCN)NC(=O)[C@H](CCCNC(=N)N)NC(=O)c1ccc(/C=C2\SC(=O)N(Cc3ccc(C)cc3)C2=O)cc1)C(N)=O` here?
The inhibition was “Active”.

Tested on: not listed separately
Assay: Inhibition of Dengue virus NS2B-NS3 protease expressed in Escherichia coli BL 21 (DE3) using Abz-Nle-Lys-Arg-Arg-Ser-3-(NO2)Tyr as substrate assessed as enzyme-substrate-inhibitor complex by Cornish-Bowden plot analysis
Conditions: not given
In short: as §1

Which Ki does the source give for `CCCC[C@H](NC(=O)[C@H](CCCCN)NC(=O)[C@H](CCCNC(=N)N)NC(=O)c1ccc(/C=C2\SC(=O)N(C3CCCCC3)C2=O)cc1)C(N)=O` here?
Its Ki is > 10 µM.

With `CCCC[C@H](NC(=O)[C@H](CCCCN)NC(=O)[C@H](CCCNC(=N)N)NC(=O)c1ccc(/C=C2\SC(=O)N(Cc3ccc(OC)cc3)C2=O)cc1)C(N)=O` as the compound, how does the Ki read?
The Ki was > 10 µM.

With `CCCC[C@H](NC(=O)[C@H](CCCCN)NC(=O)[C@H](CCCNC(=N)N)NC(=O)c1ccc(/C=C2\SC(=O)N(Cc3ccc(F)cc3)C2=O)cc1)C(N)=O` as the compound, how does the Ki read?
The Ki was 5.2 µM.

Which Ki does the source give for `CCCC[C@H](NC(=O)[C@H](CCCCN)NC(=O)[C@H](CCCNC(=N)N)NC(=O)c1ccc(/C=C2\SC(=O)N(CCOC(C)=O)C2=O)cc1)C(N)=O` here?
The Ki was > 10 µM.

With `CCCC[C@H](NC(=O)[C@H](CCCCN)NC(=O)[C@H](CCCNC(=N)N)NC(=O)c1ccc(/C=C2\SC(=O)N(Cc3ccc(C)cc3)C2=O)cc1)C(N)=O` as the compound, how does the Ki read?
Its Ki is > 10 µM.

Tested on: not listed separately
Assay: Inhibition of Dengue virus NS2B-NS3 protease expressed in Escherichia coli BL 21 (DE3) using Abz-Nle-Lys-Arg-Arg-Ser-3-(NO2)Tyr as substrate assessed as enzyme-inhibitor complex by Cornish-Bowden plot analysis
Conditions: in the assay text read “Dixon plot” for “Cornish-Bowden plot”
In short: as §1

With `CCCC[C@H](NC(=O)[C@H](CCCCN)NC(=O)[C@H](CCCNC(=N)N)NC(=O)c1ccc(/C=C2\SC(=O)N(C3CCCCC3)C2=O)cc1)C(N)=O` as the compound, how does the Ki read?
Its Ki is 2.3 µM.

For `CCCC[C@H](NC(=O)[C@H](CCCCN)NC(=O)[C@H](CCCNC(=N)N)NC(=O)c1ccc(/C=C2\SC(=O)N(Cc3ccc(OC)cc3)C2=O)cc1)C(N)=O`, which Ki is on record?
Its Ki is 2.2 µM.

With `CCCC[C@H](NC(=O)[C@H](CCCCN)NC(=O)[C@H](CCCNC(=N)N)NC(=O)c1ccc(/C=C2\SC(=O)N(Cc3ccc(F)cc3)C2=O)cc1)C(N)=O` as the compound, how does the Ki read?
The Ki was 1.5 µM.

Which Ki does the source give for `CCCC[C@H](NC(=O)[C@H](CCCCN)NC(=O)[C@H](CCCNC(=N)N)NC(=O)c1ccc(/C=C2\SC(=O)N(CCOC(C)=O)C2=O)cc1)C(N)=O` here?
Its Ki is 3.6 µM.

With `CCCC[C@H](NC(=O)[C@H](CCCCN)NC(=O)[C@H](CCCNC(=N)N)NC(=O)c1ccc(/C=C2\SC(=O)N(Cc3ccc(C)cc3)C2=O)cc1)C(N)=O` as the compound, how does the Ki read?
Its Ki is 3.1 µM.

Tested on: not listed separately
Assay: Inhibition of Dengue virus NS2B-NS3 protease expressed in Escherichia coli BL 21 (DE3) using Abz-Nle-Lys-Arg-Arg-Ser-3-(NO2)Tyr as substrate after 15 mins
Conditions: not given

Which IC50 does the source give for `CCCC[C@H](NC(=O)[C@H](CCCCN)NC(=O)[C@H](CCCNC(=N)N)NC(=O)c1ccc(/C=C2\SC(=O)N(C3CCCCC3)C2=O)cc1)C(N)=O` here?
The IC50 was 3.4 µM.

For `CCCC[C@H](NC(=O)[C@H](CCCCN)NC(=O)[C@H](CCCNC(=N)N)NC(=O)c1ccc(/C=C2\SC(=O)N(Cc3ccc(OC)cc3)C2=O)cc1)C(N)=O`, which IC50 is on record?
The IC50 was 3.3 µM.

With `CCCC[C@H](NC(=O)[C@H](CCCCN)NC(=O)[C@H](CCCNC(=N)N)NC(=O)c1ccc(/C=C2\SC(=O)N(Cc3ccc(F)cc3)C2=O)cc1)C(N)=O` as the compound, how does the IC50 read?
The IC50 was 2.9 µM.

For `CCCC[C@H](NC(=O)[C@H](CCCCN)NC(=O)[C@H](CCCNC(=N)N)NC(=O)c1ccc(/C=C2\SC(=O)N(CCOC(C)=O)C2=O)cc1)C(N)=O`, which IC50 is on record?
The IC50 was 4.8 µM.

Which IC50 does the source give for `CCCC[C@H](NC(=O)[C@H](CCCCN)NC(=O)[C@H](CCCNC(=N)N)NC(=O)c1ccc(/C=C2\SC(=O)N(Cc3ccc(C)cc3)C2=O)cc1)C(N)=O` here?
The IC50 was 4.8 µM.

Target: Prothrombin (Homo sapiens) (UniProt P00734)
Assay: Inhibition of thrombin (unknown origin) using Boc-Val-Pro-Arg-AMC as substrate at 25 uM after 10 mins by continuous fluorimetric assay
Conditions: not given
In short: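 Thrombin (10 nM) preincubated 15 min with inhibitor (25 μM final) in 50 mM Tris-HCl pH 7.5, 150 mM NaCl, 0.05% Tween 20. Boc-Val-Pro-Arg-AMC then added to 50 μM (Km 16 μM). Fluorescence (ex 355 nm, em 460 nm) followed for 10 min as slope. Triplicate; percent inhibition versus no-inhibitor control.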

For `CCCC[C@H](NC(=O)[C@H](CCCCN)NC(=O)[C@H](CCCNC(=N)N)NC(=O)c1ccc(/C=C2\SC(=O)N(C3CCCCC3)C2=O)cc1)C(N)=O`, which inhibition is on record?
The inhibition was 9.1%.

Which inhibition does the source give for `CCCC[C@H](NC(=O)[C@H](CCCCN)NC(=O)[C@H](CCCNC(=N)N)NC(=O)c1ccc(/C=C2\SC(=O)N(Cc3ccc(OC)cc3)C2=O)cc1)C(N)=O` here?
Its inhibition is 12.3%.

With `CCCC[C@H](NC(=O)[C@H](CCCCN)NC(=O)[C@H](CCCNC(=N)N)NC(=O)c1ccc(/C=C2\SC(=O)N(Cc3ccc(F)cc3)C2=O)cc1)C(N)=O` as the compound, how does the inhibition read?
Its inhibition is 20.3%.

For `CCCC[C@H](NC(=O)[C@H](CCCCN)NC(=O)[C@H](CCCNC(=N)N)NC(=O)c1ccc(/C=C2\SC(=O)N(CCOC(C)=O)C2=O)cc1)C(N)=O`, which inhibition is on record?
Its inhibition is 16.8%.

Which inhibition does the source give for `CCCC[C@H](NC(=O)[C@H](CCCCN)NC(=O)[C@H](CCCNC(=N)N)NC(=O)c1ccc(/C=C2\SC(=O)N(Cc3ccc(C)cc3)C2=O)cc1)C(N)=O` here?
Its inhibition is 9.3%.

Tested on: West Nile virus
Assay: Inhibition of West Nile virus NS2B-NS3 protease expressed in Escherichia coli BL 21 (DE3) using Abz-Gly-Leu-Lys-Arg-Gly-Gly-3-(NO2)Tyr as substrate at 50 uM after 15 mins
Conditions: not given

For `CCCC[C@H](NC(=O)[C@H](CCCCN)NC(=O)[C@H](CCCNC(=N)N)NC(=O)c1ccc(/C=C2\SC(=O)N(C3CCCCC3)C2=O)cc1)C(N)=O`, which inhibition is on record?
The inhibition was 51.1%.

Which inhibition does the source give for `CCCC[C@H](NC(=O)[C@H](CCCCN)NC(=O)[C@H](CCCNC(=N)N)NC(=O)c1ccc(/C=C2\SC(=O)N(Cc3ccc(OC)cc3)C2=O)cc1)C(N)=O` here?
The inhibition was 47.2%.

For `CCCC[C@H](NC(=O)[C@H](CCCCN)NC(=O)[C@H](CCCNC(=N)N)NC(=O)c1ccc(/C=C2\SC(=O)N(Cc3ccc(F)cc3)C2=O)cc1)C(N)=O`, which inhibition is on record?
Its inhibition is 63.7%.

Which inhibition does the source give for `CCCC[C@H](NC(=O)[C@H](CCCCN)NC(=O)[C@H](CCCNC(=N)N)NC(=O)c1ccc(/C=C2\SC(=O)N(CCOC(C)=O)C2=O)cc1)C(N)=O` here?
The inhibition was 41.4%.

With `CCCC[C@H](NC(=O)[C@H](CCCCN)NC(=O)[C@H](CCCNC(=N)N)NC(=O)c1ccc(/C=C2\SC(=O)N(Cc3ccc(C)cc3)C2=O)cc1)C(N)=O` as the compound, how does the inhibition read?
Its inhibition is 66.7%.

Tested on: Dengue virus
Assay: Inhibition of Dengue virus NS2B-NS3 protease expressed in Escherichia coli BL 21 (DE3) using Abz-Nle-Lys-Arg-Arg-Ser-3-(NO2)Tyr as substrate at 50 uM after 15 mins
Conditions: not given

Which inhibition does the source give for `CCCC[C@H](NC(=O)[C@H](CCCCN)NC(=O)[C@H](CCCNC(=N)N)NC(=O)c1ccc(/C=C2\SC(=O)N(C3CCCCC3)C2=O)cc1)C(N)=O` here?
Its inhibition is 98.4%.

For `CCCC[C@H](NC(=O)[C@H](CCCCN)NC(=O)[C@H](CCCNC(=N)N)NC(=O)c1ccc(/C=C2\SC(=O)N(Cc3ccc(OC)cc3)C2=O)cc1)C(N)=O`, which inhibition is on record?
The inhibition was 97%.

With `CCCC[C@H](NC(=O)[C@H](CCCCN)NC(=O)[C@H](CCCNC(=N)N)NC(=O)c1ccc(/C=C2\SC(=O)N(Cc3ccc(F)cc3)C2=O)cc1)C(N)=O` as the compound, how does the inhibition read?
The inhibition was 99.4%.

Which inhibition does the source give for `CCCC[C@H](NC(=O)[C@H](CCCCN)NC(=O)[C@H](CCCNC(=N)N)NC(=O)c1ccc(/C=C2\SC(=O)N(CCOC(C)=O)C2=O)cc1)C(N)=O` here?
The inhibition was 97.6%.

Which inhibition does the source give for `CCCC[C@H](NC(=O)[C@H](CCCCN)NC(=O)[C@H](CCCNC(=N)N)NC(=O)c1ccc(/C=C2\SC(=O)N(Cc3ccc(C)cc3)C2=O)cc1)C(N)=O` here?
The inhibition was 97.6%.
